The values below come from PubChem BioAssay.

Assay [1] addresses Pantothenate synthetase (Mycobacterium tuberculosis (strain ATCC 25618 / H37Rv)) (UniProt P9WIL5). The assay can be described thus: Coupled enzyme confirmation of inhibitors against recombinant Mtb PanC (AID 375; call rule not given here;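 further: 0% = full reaction with vehicle and 100% = no enzyme background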). The conditions noted are these: coupled enzyme assay; at 10 µM, stronger effect = higher value.
Assay [2] is described as follows: Her2 expression decrease, cell viability multiplex – SKBR3 breast tumor cells, AlphaScreen, ATP viability, primary screen (AID 461;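 active means Her2 level under about 52% in both replicate screens, with viability over 70% of control, limit read from the data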;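 on Her2 level: lower value means less Her2 protein in the cells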;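 on viability: percent of carrier control wells set as 100% viability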). The conditions noted are these: SKBR3 Her2 protein level, 18-24 h, measured here: SKBR3 viability, ATP luminescence, at 10 µM. A general note: In Alpha technology, singlet oxygen from a donor bead excites a nearby acceptor bead.
For assay [3], the target named is Receptor tyrosine-protein kinase erbB-2 (Homo sapiens) (UniProt P04626). The description is as above. The note with it: 18-24 h, at 10 µM, stronger effect = lower value.
Chain of Receptor tyrosine-protein kinase erbB-2 (Homo sapiens) (P04626 whole entry, looked up): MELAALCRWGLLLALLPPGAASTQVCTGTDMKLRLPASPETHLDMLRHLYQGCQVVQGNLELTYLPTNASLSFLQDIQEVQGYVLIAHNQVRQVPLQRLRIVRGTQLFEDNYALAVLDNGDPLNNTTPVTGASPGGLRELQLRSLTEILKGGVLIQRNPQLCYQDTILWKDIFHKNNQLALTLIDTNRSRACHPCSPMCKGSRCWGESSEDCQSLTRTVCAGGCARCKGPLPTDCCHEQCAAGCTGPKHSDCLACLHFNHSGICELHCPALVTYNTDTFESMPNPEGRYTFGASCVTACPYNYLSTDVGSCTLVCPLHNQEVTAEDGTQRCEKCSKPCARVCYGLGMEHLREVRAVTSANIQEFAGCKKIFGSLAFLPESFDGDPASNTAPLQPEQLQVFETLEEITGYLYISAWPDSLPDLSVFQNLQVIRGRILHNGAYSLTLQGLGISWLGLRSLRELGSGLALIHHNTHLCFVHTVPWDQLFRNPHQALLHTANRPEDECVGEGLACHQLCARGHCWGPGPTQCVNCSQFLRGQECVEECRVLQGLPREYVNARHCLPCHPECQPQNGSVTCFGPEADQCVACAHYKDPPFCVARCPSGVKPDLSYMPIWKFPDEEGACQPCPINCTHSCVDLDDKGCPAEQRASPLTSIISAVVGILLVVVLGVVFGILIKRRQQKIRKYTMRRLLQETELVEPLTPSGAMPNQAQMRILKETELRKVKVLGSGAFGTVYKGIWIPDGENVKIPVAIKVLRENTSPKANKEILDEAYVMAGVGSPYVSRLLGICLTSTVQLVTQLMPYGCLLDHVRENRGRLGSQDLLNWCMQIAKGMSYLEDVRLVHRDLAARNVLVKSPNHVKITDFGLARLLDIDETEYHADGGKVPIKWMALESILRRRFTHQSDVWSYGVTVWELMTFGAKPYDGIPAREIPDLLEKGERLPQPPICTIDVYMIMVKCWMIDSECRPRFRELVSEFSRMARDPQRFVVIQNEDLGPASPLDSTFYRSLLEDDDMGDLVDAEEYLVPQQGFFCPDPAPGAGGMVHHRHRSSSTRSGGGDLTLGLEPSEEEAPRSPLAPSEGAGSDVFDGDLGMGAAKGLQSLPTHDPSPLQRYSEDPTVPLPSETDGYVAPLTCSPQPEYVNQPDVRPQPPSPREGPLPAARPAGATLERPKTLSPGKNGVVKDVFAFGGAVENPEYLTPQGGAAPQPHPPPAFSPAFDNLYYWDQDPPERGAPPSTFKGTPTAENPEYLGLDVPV
A short description of assay [4]: reduced viability of SK-BR-3 breast cancer cells – cell-based, 24 h, human, pilot screen (AID 572;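 active means viability at or below 10% of carrier control in both of two separate runs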;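 further: compound exposure lasted between 18 and 24 h rather than exactly 24 h; 100% = carrier-treated control wells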). The note with it: SK-BR-3 viability, CellTiter-Glo luminescence, at 10 µM, stronger effect = lower value. Background: Cellular ATP, detected with luciferase, serves as a proxy for viable cell number.
Assay [5] is described as follows: HUVEC growth inhibition – cell-based, human, primary screen (AID 575;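 active means viability at or below 30% in both replicate assays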;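 further: 100% = median of untreated cell wells with 0.1% DMSO on each plate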). The note with it: HUVEC proliferation, CellTiter-Glo luminescence, 72 h; at 10 µM; stronger effect = lower value. Summed up:
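Timing: 72 h treatment at 37 °C; material: HUVEC primary cells; technique: CellTiter-Glo luminescence measuring cellular ATP; controls: vehicle and MePR control wells; measure: percent of median DMSO-control luminescence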

The nature of assay [6]: H69AR cell proliferation blockers – human, duplicate replicates, primary screen (AID 580).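 Further: 100% = mean luminescence of untreated wells and 0% = no signal.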 The conditions noted are these: H69AR lung tumor cells viability, ATP luminescence, 72 h; at 10 µM; stronger effect = lower value.
Assay [7] in a line: MRP1 drug-resistance reversers in H69AR cells – cell-based, doxorubicin co-treatment, pilot screen (AID 601;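 active means viability loss from added drug above about 55%, and viability with drug at most 40%, in both replicates, limit read from the data, passing the limit was not always enough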). The conditions noted are these: CellTiter-Glo, 72 h, at 10 µM; for differential viability (reversal): stronger effect = higher value.
A short description of assay [8]: yeast transport mutant growth inhibition pilot in 384-well plates, post-Golgi transport modulator project (AID 636; in the data active means inhibition above about 31%). The note with it: absorbance 615 nm, about 18 h, stronger effect = higher value.
Assay [9] in a line: growth suppression of yeast trafficking mutant, preliminary HTS, modulators of trafficking downstream of Golgi apparatus project, 1536-format plate, OD 615 nm (AID 637; in the data active means inhibition above about 30%). The note with it: yeast transport mutant growth, absorbance 615 nm, 18 h; stronger effect = higher value.
The mark [10] stands for this setting: H69AR cells + 2 uM doxorubicin, measured here: viability with 2 uM doxorubicin, stronger effect = lower value.
The mark [11] stands for this setting: H69AR cells, compound alone cytotoxicity.

Active and inactive are the calls of the source.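 How the source made its calls, unless noted: active means viability at or under a set limit in both replicates, limit being median viability minus 3 SD (cut at about 48% in these data, passing the limit was not always enough); inconclusive means at or under the limit in just one replicate; inactive means at or above the limit in both replicates.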

For orientation: inhibition means the change of the read-out against control, counted positive when it falls. Usually viability stands for a read-out of living cells in per cent, often relative to untreated cells.

Chain of Pantothenate synthetase (Mycobacterium tuberculosis (strain ATCC 25618 / H37Rv)) (P9WIL5 whole entry, looked up): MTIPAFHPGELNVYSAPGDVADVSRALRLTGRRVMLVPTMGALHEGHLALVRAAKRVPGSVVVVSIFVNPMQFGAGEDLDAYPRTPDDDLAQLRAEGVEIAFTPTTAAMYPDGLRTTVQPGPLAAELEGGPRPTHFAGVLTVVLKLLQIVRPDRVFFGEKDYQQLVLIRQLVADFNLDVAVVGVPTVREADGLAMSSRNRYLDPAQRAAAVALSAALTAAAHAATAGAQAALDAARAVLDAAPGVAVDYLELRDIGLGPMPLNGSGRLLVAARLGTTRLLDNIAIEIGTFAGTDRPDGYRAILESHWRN

Regarding `O=C(c1ccc2nc3ccc(Cl)cc3c(=O)n2c1)N1CCC2(CC1)OCCO2`, the inhibition in [1] was 12% (inactive); in [8], -3.87% (inactive); in assay [9], 1.94% (inactive). For the same compound, the viability was 97.5% in assay [2]; 97.5% (inactive) in assay [4]; 98% (inactive) in [5]; 96.7% (inactive) in [6]; 95.4% in [7] (setting [10]); 96.7% in [7] (setting [11]). For the same compound, the Her2 level in assay [3] was 91.5% (inactive). Also, the differential viability (reversal) in assay [7] (H69AR cells + 2 uM doxorubicin) was 1.37% (inactive).

For `NC(=O)CSP(=O)(c1ccccc1)c1ccccc1`, the inhibition in assay [1] was 0% (inactive); in assay [8], -8.53% (inactive); in [9], -2.9% (inactive). The viability in [2] was 94%; in [4], 94% (inactive); in assay [5], 109% (inactive); in [6], 102% (inactive); in assay [7] (setting [10]), 92.3%; in assay [7] (setting [11]), 102%. Further, the Her2 level in [3] is 118% (inactive). Further, the differential viability (reversal) in [7] (H69AR cells + 2 uM doxorubicin) was 10.1% (inactive).

On to `COC(=O)c1cncn1C(C)c1ccccc1` (stereo not given), for which the inhibition was 0% (inactive) in assay [1], -4.46% (inactive) in assay [8] and -5.25% (inactive) in assay [9]. In addition, the viability in [2] was 88.5%; in assay [4], 88.5% (inactive); in [5], 108% (inactive); in assay [6], 95% (inactive); in [7] (setting [10]) it was 88.9%; in assay [7] (setting [11]), 95%. In [3], the Her2 level was 80.5% (inactive). The differential viability (reversal) in [7] (H69AR cells + 2 uM doxorubicin) was 6.07% (inactive).

With `O=C(CN1C(=O)CN=C(c2ccccc2)c2ccccc21)NCc1ccco1`, the inhibition in assay [1] is 2% (inactive); in [8], -3.42% (inactive); in assay [9] it was -5% (inactive). Also, the viability in assay [2] is 98%; in assay [4] it was 98% (inactive); in [5] it was 96.7% (inactive); in assay [6], 80.4% (inactive); in assay [7] (setting [10]) it was 81.7%; in [7] (setting [11]), 80.4%. For the same compound, the Her2 level in [3] was 100% (inactive). The differential viability (reversal) in [7] (H69AR cells + 2 uM doxorubicin) is -1.24% (inactive).

As to `COc1ccc(C(=O)C(C)(C)NO)cc1`, the results for the inhibition in assay [1], in assay [8] and in assay [9] were 0% (inactive), -6.49% (inactive) and 0.48% (inactive), respectively. In addition, the viability in assay [2] is 108%; in [4], 108% (inactive); in [5], 99.9% (inactive); in [6], 86.5% (inactive); in assay [7] (setting [10]), 88.8%; in [7] (setting [11]) it was 86.5%. For the same compound, in assay [3], the Her2 level is 100% (inactive). For the same compound, the differential viability (reversal) in [7] (H69AR cells + 2 uM doxorubicin) was -2.28% (inactive).

Turning to `Cc1ccc(C)c(NC2=NCCCS2)c1`, the inhibition in [1] is 0% (inactive); in [8], -8.08% (inactive); in assay [9], -1.59% (inactive). Also, the viability was 108% in assay [2]; 108% (inactive) in assay [4]; 91.9% (inactive) in assay [5]; 104% (inactive) in assay [6]; 92.9% in assay [7] (setting [10]); 104% in [7] (setting [11]). Besides, the Her2 level in assay [3] was 89.5% (inactive). Further, the differential viability (reversal) in [7] (H69AR cells + 2 uM doxorubicin) was 11.3% (inactive).

Turning to `COc1ccccc1N(CC(=O)NC1CCCCC1)C(=O)c1cnn(C(C)C)c1`, the inhibition is 7% (inactive) in [1], 1.08% (inactive) in assay [8] and -5.24% (inactive) in assay [9]. For the same compound, the viability is 96.5% in assay [2]; 96.5% (inactive) in assay [4]; 103% (inactive) in [5]; 106% (inactive) in assay [6]; 97.2% in assay [7] (setting [10]); 106% in [7] (setting [11]). Also, the Her2 level in assay [3] was 104% (inactive). Moreover, the differential viability (reversal) in assay [7] (H69AR cells + 2 uM doxorubicin) is 8.82% (inactive).

For `COc1ccccc1N1CCN(Cc2cccc(OC)c2O)CC1`, the inhibition is 0% (inactive) in assay [1], -5% (inactive) in assay [8] and 5.25% (inactive) in assay [9]. The viability was 89% in assay [2]; 89% (inactive) in assay [4]; 118% (inactive) in [5]; 91.6% (inactive) in [6]; 86.6% in [7] (setting [10]); 91.6% in assay [7] (setting [11]). The Her2 level in assay [3] is 93% (inactive). Besides, the differential viability (reversal) in [7] (H69AR cells + 2 uM doxorubicin) was 5.07% (inactive).

On to `COC(=O)c1c(C)n(Cc2ccc3c(c2)OCO3)c2ccc(O)cc12`, for which the results for the inhibition in assay [1], in [8] and in assay [9] were 6% (inactive), -3.6% (inactive) and -1.94% (inactive), respectively. Moreover, the viability in assay [2] was 116%; in assay [4] it was 116% (inactive); in assay [5], 54.5% (inactive); in [6], 105% (inactive); in assay [7] (setting [10]) it was 100%; in assay [7] (setting [11]), 105%. In addition, in assay [3], the Her2 level is 95% (inactive). Moreover, the differential viability (reversal) in assay [7] (H69AR cells + 2 uM doxorubicin) was 5.33% (inactive).

Regarding `O=C(c1ccncc1)C12CN3CN(CN(C3)C1)C2`, the inhibition in [1] was 0% (inactive); in assay [8], -3.25% (inactive); in assay [9], -2.5% (inactive). In addition, the viability was 115% in assay [2]; 115% (inactive) in assay [4]; 97.6% (inactive) in [5]; 89.5% (inactive) in [6]; 84.4% in [7] (setting [10]); 89.5% in [7] (setting [11]). Moreover, the Her2 level in [3] was 114% (inactive). For the same compound, the differential viability (reversal) in assay [7] (H69AR cells + 2 uM doxorubicin) is 5.16% (inactive).

`CCOC(=O)c1cccc([P+](=O)O)c1`: the inhibition was 0% (inactive) in assay [1], 3.95% (inactive) in [8] and -9.03% (inactive) in [9]. Further, the viability is 92.5% in assay [2]; 92.5% (inactive) in [4]; 96.3% (inactive) in assay [5]; 96.5% (inactive) in assay [6]; 97.1% in [7] (setting [10]); 96.5% in [7] (setting [11]). The Her2 level in assay [3] is 114% (inactive). Besides, the differential viability (reversal) in assay [7] (H69AR cells + 2 uM doxorubicin) is -0.595% (inactive).

Turning to `CCN1CCN(Cc2cc(Br)cc(OC)c2O)CC1`, the values for the inhibition in [1], in assay [8] and in assay [9] were 7% (inactive), -3.2% (inactive) and -6.19% (inactive), respectively. Also, the viability in [2] is 93.5%; in assay [4], 93.5% (inactive); in [5], 110% (inactive); in [6], 94.2% (inactive); in [7] (setting [10]) it was 97.1%; in assay [7] (setting [11]), 94.2%. Besides, the Her2 level in assay [3] was 114% (inactive). In addition, in [7] (H69AR cells + 2 uM doxorubicin), the differential viability (reversal) is -2.88% (inactive).

In the case of `Cc1ccc(CS(=O)(=O)CCC(=O)N2CCC3(CC2)OCCO3)cc1`, the inhibition in assay [1] is 7% (inactive); in [8], -4.87% (inactive); in assay [9], -0.82% (inactive). Also, the viability in [2] is 106%; in assay [4], 106% (inactive); in assay [5] it was 121% (inactive); in [6], 97.7% (inactive); in assay [7] (setting [10]), 87.7%; in assay [7] (setting [11]) it was 97.7%. Moreover, the Her2 level in [3] was 118% (inactive). Moreover, in assay [7] (H69AR cells + 2 uM doxorubicin), the differential viability (reversal) was 9.99% (inactive).

As for `Cc1cc(C)c(C(=O)CN2CCOCC2)c(C)c1`, the figures for the inhibition in [1], in assay [8] and in assay [9] were 2% (inactive), -5.19% (inactive) and -0.33% (inactive), respectively. The viability in assay [2] is 105%; in assay [4] it was 105% (inactive); in [5], 83.7% (inactive); in assay [6], 74% (inactive); in [7] (setting [10]) it was 80.7%; in assay [7] (setting [11]), 74%. In addition, the Her2 level in [3] was 98.5% (inactive). The differential viability (reversal) in assay [7] (H69AR cells + 2 uM doxorubicin) was -6.78% (inactive).

Take `Cn1c(=O)cc(SCC(=O)N2CCC3(CC2)OCCO3)c2ccc(Cl)cc21`: the inhibition in assay [1] is 9% (inactive); in [8], -3.03% (inactive); in assay [9] it was 1.77% (inactive). Also, the viability in assay [2] was 116%; in assay [4], 116% (inactive); in assay [5] it was 87.6% (inactive); in assay [6], 79.1% (inactive); in [7] (setting [10]) it was 70.3%; in [7] (setting [11]) it was 79.1%. Further, the Her2 level in assay [3] is 94.5% (inactive). In addition, the differential viability (reversal) in assay [7] (H69AR cells + 2 uM doxorubicin) is 8.79% (inactive).
